Data published in ChEMBL document CHEMBL1126556, “Novel antiasthmatic agents with dual activities of thromboxane A2 synthetase inhibition and bronchodilation. 1. 2-[2-(1-Imidazolyl)alkyl]-1(2H)-phthalazinones” (J Med Chem, 1993).

What was measured:
Cavia porcellus [1] = organism: Cavia porcellus; test: Tested in vitro for bronchodilatory activity by spontaneous tone inhibition in guinea pig tracheal strips; format: functional; details: Trachea
Cavia porcellus [2] = test: In vivo inhibitory effect on airway constriction induced by histamine 2-5 micro g/kg iv at 1 min after 10 mg/kg intravenous dose in anesthetized guinea pigs; format: functional
Summary of the method: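 Male Dunkin-Hartley guinea pigs, anesthetized with pentobarbital 35 mg/kg ip, cannulated at jugular vein and trachea, ventilated at 10 mL/kg and 60 strokes/min. Insufflation pressure recorded continuously by transducer. Histamine given iv every 10 min until the constriction was reproducible. Compound 10 mg/kg iv given 1 min before the next challenge. Result is mean % inhibition against control response, from ≥3 experiments.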

[3] = target: T1, Thromboxane-A synthase (Rattus norvegicus) (UniProt P49430); test: Tested for inhibition of thromboxane A2 (TXA2) production in rat serum by ex vivo assay after peroral dose of 30 mg/kg; format: functional, organism-based; parameters: dose 30 mg/kg
T1 sequence (whole entry): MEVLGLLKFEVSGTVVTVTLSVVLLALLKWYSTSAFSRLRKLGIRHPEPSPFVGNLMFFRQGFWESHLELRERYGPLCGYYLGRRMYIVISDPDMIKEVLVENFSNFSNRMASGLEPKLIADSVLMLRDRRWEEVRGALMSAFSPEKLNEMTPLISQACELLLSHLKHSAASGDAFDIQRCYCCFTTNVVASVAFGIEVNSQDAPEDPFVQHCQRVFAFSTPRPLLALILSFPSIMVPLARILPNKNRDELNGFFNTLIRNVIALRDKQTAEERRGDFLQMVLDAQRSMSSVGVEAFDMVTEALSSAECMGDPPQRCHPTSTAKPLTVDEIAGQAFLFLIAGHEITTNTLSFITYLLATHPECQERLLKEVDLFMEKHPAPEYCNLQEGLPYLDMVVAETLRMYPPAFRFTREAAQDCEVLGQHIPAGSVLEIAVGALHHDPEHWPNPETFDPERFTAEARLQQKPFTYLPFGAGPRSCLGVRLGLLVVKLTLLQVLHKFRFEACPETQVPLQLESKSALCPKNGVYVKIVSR
Summary of the method: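 Male SD rats (240–260 g), fasted 20 h, dosed orally in 0.5% carboxymethylcellulose or given vehicle. After 1 h under ether, 2 mL cardiac blood was drawn and clotted 90 min at 37 °C. Serum was EtOH-deproteinized and stored at -20 °C. TXB₂ measured by radioimmunoassay. % inhibition calculated against each vehicle control group.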

[4] = tested on: Thromboxane-A synthase (Oryctolagus cuniculus); test: Tested for inhibition of thromboxane A2 (TXA2) production in rabbit by in vitro assay at 1 uM
[5] = Partition coefficient (logP); format: physicochemical; details: octanol/water

SMILES: O=c1c2ccccc2c(Cc2ccccc2)nn1CCn1ccnc1
- IC50 (Cavia porcellus [1]): 10.7 µM
- inhibition in vivo at 10 mg/kg (Cavia porcellus [2]): 98%
- inhibition [3]: -5%
- inhibition [4]: 45%

SMILES: O=c1c2ccccc2c(-c2ccccc2)nn1CCCCCn1ccnc1
- IC50 (Cavia porcellus [1]): 23.4 µM
- inhibition [4]: 69%

SMILES: CCOC(=O)c1cccc(-c2nn(CCn3ccnc3)c(=O)c3ccccc23)c1
- IC50 (Cavia porcellus [1]): 2.34 µM
- inhibition in vivo at 10 mg/kg (Cavia porcellus [2]): 90%
- inhibition [3]: 0%
- inhibition [4]: 55%

SMILES: CC(=O)c1ccc(-c2nn(CCn3ccnc3)c(=O)c3ccccc23)s1
- logP [5]: 1.51
- IC50 (Cavia porcellus [1]): 15.1 µM
- inhibition in vivo at 10 mg/kg (Cavia porcellus [2]): 94%
- inhibition [3]: 5%
- inhibition [4]: 80%

SMILES: CCc1ccc(-c2nn(CCn3ccnc3)c(=O)c3ccccc23)s1
- logP [5]: 3.02
- IC50 (Cavia porcellus [1]): 1.78 µM
- inhibition in vivo at 10 mg/kg (Cavia porcellus [2]): 96%
- inhibition [3]: 52%
- inhibition [4]: 67%

SMILES: O=c1c2ccccc2c(-c2ccco2)nn1CCn1ccnc1
- logP [5]: 1.52
- IC50 (Cavia porcellus [1]): 42.7 µM
- inhibition [4]: 27%

SMILES: O=c1c2ccccc2c(-c2ccccc2)nn1CCCCn1ccnc1
- IC50 (Cavia porcellus [1]): 17.4 µM
- inhibition [4]: 65%

SMILES: Cc1nn(CCn2ccnc2)c(=O)c2ccccc12
- logP [5]: 0.538
- IC50 (Cavia porcellus [1]): > 100 µM
- inhibition [4]: 10%

SMILES: O=c1c2ccccc2c(-c2ccc(C(F)(F)F)cc2)nn1CCn1ccnc1
- IC50 (Cavia porcellus [1]): 11.2 µM
- inhibition [4]: 40%

SMILES: COc1ccc(-c2nn(CCn3ccnc3)c(=O)c3ccccc23)s1
- logP [5]: 1.94
- IC50 (Cavia porcellus [1]): 4.27 µM
- inhibition [4]: 88%

SMILES: O=C(O)c1ccccc1-c1nn(CCn2ccnc2)c(=O)c2ccccc12
- IC50 (Cavia porcellus [1]): 49 µM
- inhibition in vivo at 10 mg/kg (Cavia porcellus [2]): 94%
- inhibition [4]: 14%

SMILES: O=c1c2ccccc2c(-c2ccc(F)cc2)nn1CCn1ccnc1
- IC50 (Cavia porcellus [1]): 15.8 µM
- inhibition in vivo at 10 mg/kg (Cavia porcellus [2]): 100%
- inhibition [3]: 46%
- inhibition [4]: 33%

SMILES: O=c1c2ccccc2c(-c2ccccc2)nn1CCCCCCn1ccnc1
- IC50 (Cavia porcellus [1]): 9.77 µM
- inhibition [4]: 79%

SMILES: O=c1c2ccccc2c(Cc2cccs2)nn1CCn1ccnc1
- IC50 (Cavia porcellus [1]): 7.59 µM
- inhibition in vivo at 10 mg/kg (Cavia porcellus [2]): 100%
- inhibition [3]: 35%
- inhibition [4]: 29%

SMILES: CCOc1ccc(-c2nn(CCn3ccnc3)c(=O)c3ccccc23)cc1
- IC50 (Cavia porcellus [1]): 5.62 µM
- inhibition in vivo at 10 mg/kg (Cavia porcellus [2]): 87%
- inhibition [3]: 68%
- inhibition [4]: 54%

SMILES: Cn1c(=O)c2[nH]cnc2n(C)c1=O [AMINOPHYLLINE]
- IC50 (Cavia porcellus [1]): 46.8 µM
- inhibition in vivo at 10 mg/kg (Cavia porcellus [2]): 86%
- inhibition [3]: 0%

SMILES: Cc1ccc(-c2nn(CCn3ccnc3)c(=O)c3ccccc23)s1
- IC50 (Cavia porcellus [1]): 6.61 µM
- inhibition in vivo at 10 mg/kg (Cavia porcellus [2]): 26%
- inhibition [3]: 0%
- inhibition [4]: 53%

SMILES: CC(C)Cc1nn(CCn2ccnc2)c(=O)c2ccccc12
- logP [5]: 2
- IC50 (Cavia porcellus [1]): 12 µM
- inhibition [3]: 21%
- inhibition [4]: 14%

SMILES: O=C(O)/C=C/c1ccc(Cn2ccnc2)cc1 [OZAGREL]
- IC50 (Cavia porcellus [1]): > 1000 µM
- inhibition in vivo at 10 mg/kg (Cavia porcellus [2]): 0%

SMILES: O=C(O)c1ccc(-c2nn(CCn3ccnc3)c(=O)c3ccccc23)s1
- IC50 (Cavia porcellus [1]): 34.7 µM
- inhibition in vivo at 10 mg/kg (Cavia porcellus [2]): 5%

SMILES: O=c1c2ccccc2c(Cc2ccc(Cl)cc2)nn1CCn1ccnc1
- IC50 (Cavia porcellus [1]): 5.62 µM
- inhibition in vivo at 10 mg/kg (Cavia porcellus [2]): 100%
- inhibition [3]: 40%
- inhibition [4]: 49%

SMILES: Cc1ccc(-c2nn(CCn3ccnc3)c(=O)c3ccccc23)cc1
- IC50 (Cavia porcellus [1]): 5.13 µM
- inhibition in vivo at 10 mg/kg (Cavia porcellus [2]): 94%
- inhibition [3]: 0%
- inhibition [4]: 76%

SMILES: O=c1c2ccccc2c(-c2ccc(Cl)s2)nn1CCn1ccnc1
- IC50 (Cavia porcellus [1]): 1.45 µM
- inhibition in vivo at 10 mg/kg (Cavia porcellus [2]): 96%
- inhibition [3]: 15%
- inhibition [4]: 47%

SMILES: O=c1c2ccccc2c(-c2ccccc2)nn1CCCCCCCCn1ccnc1
- IC50 (Cavia porcellus [1]): 8.13 µM
- inhibition [4]: 63%

SMILES: CC(C)c1ccc(-c2nn(CCn3ccnc3)c(=O)c3ccccc23)cc1
- IC50 (Cavia porcellus [1]): 5.37 µM
- inhibition in vivo at 10 mg/kg (Cavia porcellus [2]): 68%
- inhibition [3]: 52%
- inhibition [4]: 64%

SMILES: CCc1ccsc1-c1nn(CCn2ccnc2)c(=O)c2ccccc12
- IC50 (Cavia porcellus [1]): 18.6 µM
- inhibition in vivo at 10 mg/kg (Cavia porcellus [2]): 84%
- inhibition [3]: 46%
- inhibition [4]: 68%

SMILES: COc1ccc(-c2nn(CCn3ccnc3)c(=O)c3ccccc23)cc1OC
- IC50 (Cavia porcellus [1]): 6.46 µM
- inhibition in vivo at 10 mg/kg (Cavia porcellus [2]): 90%
- inhibition [3]: 32%
- inhibition [4]: 27%

SMILES: COc1ccc(-c2nn(CCn3ccnc3)c(=O)c3ccccc23)cc1F
- IC50 (Cavia porcellus [1]): 3.89 µM
- inhibition in vivo at 10 mg/kg (Cavia porcellus [2]): 54%
- inhibition [3]: 60%
- inhibition [4]: 63%

SMILES: O=c1c2ccccc2c(-c2cccc(C(F)(F)F)c2)nn1CCn1ccnc1
- IC50 (Cavia porcellus [1]): 1 µM
- inhibition in vivo at 10 mg/kg (Cavia porcellus [2]): 42%
- inhibition [3]: 37%
- inhibition [4]: 49%

SMILES: O=C(O)c1ccc(-c2nn(CCn3ccnc3)c(=O)c3ccccc23)cc1
- IC50 (Cavia porcellus [1]): 64.6 µM
- inhibition in vivo at 10 mg/kg (Cavia porcellus [2]): 21%
- inhibition [4]: 24%

SMILES: CCOC(=O)c1ccc(-c2nn(CCn3ccnc3)c(=O)c3ccccc23)s1
- IC50 (Cavia porcellus [1]): 13.2 µM
- inhibition in vivo at 10 mg/kg (Cavia porcellus [2]): 92%
- inhibition [4]: 62%

SMILES: O=C(O)c1cccc(-c2nn(CCn3ccnc3)c(=O)c3ccccc23)c1
- IC50 (Cavia porcellus [1]): > 100 µM
- inhibition in vivo at 10 mg/kg (Cavia porcellus [2]): 33%
- inhibition [4]: 10%

SMILES: O=c1c2ccccc2c(C2CCCC2)nn1CCn1ccnc1
- logP [5]: 2.63
- IC50 (Cavia porcellus [1]): 5.89 µM
- inhibition in vivo at 10 mg/kg (Cavia porcellus [2]): 98%
- inhibition [4]: 38%

SMILES: O=c1c2ccccc2c(-c2ccc(Cl)cc2)nn1CCn1ccnc1
- IC50 (Cavia porcellus [1]): 2.04 µM
- inhibition in vivo at 10 mg/kg (Cavia porcellus [2]): 71%
- inhibition [3]: 40%
- inhibition [4]: 63%

SMILES: CCOC(=O)c1ccc(-c2nn(CCn3ccnc3)c(=O)c3ccccc23)cc1
- IC50 (Cavia porcellus [1]): 10 µM
- inhibition in vivo at 10 mg/kg (Cavia porcellus [2]): 92%
- inhibition [4]: 60%

SMILES: CCOC(=O)c1ccccc1-c1nn(CCn2ccnc2)c(=O)c2ccccc12
- IC50 (Cavia porcellus [1]): 60.3 µM
- inhibition in vivo at 10 mg/kg (Cavia porcellus [2]): 60%
- inhibition [4]: 64%

SMILES: O=c1c2ccccc2c(-c2ccccc2)nn1CCCn1ccnc1
- IC50 (Cavia porcellus [1]): 11 µM
- inhibition [4]: 57%
